Fewer inactive variants are shown than the library holds.
B1: tRNA (parent)
chain: GUUCCGUUGGCGUAAUGGUAACGCGUCUCCCUCCUAAGGAGAAGACUGCGGGUUCGAGUCCCGUACGGAACG

Variants of: B1
Assay: yeast fitness relative to wild type (ratio to wild type); higher = fitter; tRNA-Arg(CCU), competitive growth, 37 C, YPD
How it was run: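 For this measurement, the tRNA-Arg(CCU) gene was varied by chemical synthesis at a 3% per-site mutation rate across 69 sites, and each variant was placed at the native genomic locus in Saccharomyces cerevisiae. The pooled strains went through a 24-hour competition in YPD at 37°C in six parallel replicates, with amplicons from start and end populations read by 100-nucleotide paired-end sequencing. Darwinian fitness relative to wild type followed from the change in each genotype's frequency. Genotypes needed ≥ 100 starting reads, and estimates < 0.5 were set to 0.5.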
In the case of GUUCCAUUCGGGUAAUGGUAACGCGUCUCCCUCCUAAGGAGAAGACUCCGGGUUCGAGACCCGUACGGAACG [G6A G9C C11G G48C U59A], the yeast fitness is reported as no more than 0.5. With GUUCCAUUCGCGUAAUGGUAACGCGUCUUCCUCCUAAGGAGAAGACUGCGGGUUGGAGUCCCGUACGGAACG [G6A G9C C29U C55G] the yeast fitness was no more than 0.5. GUUCCAUUCGCGUAAUGGUAACACGCCUCCCUCCUAAGGUGUAGACUGCGGGUUCGAGUCCCGUACGGAACG [G6A G9C G23A U26C A40U A42U] showed a yeast fitness of no more than 0.5. GUUCCAUUCGCGUAAUGGUAACGCGUCUCCCUCCUAAGGAGAACACUGCGGGUUCGAGUCCCGUACAGAACG [G6A G9C G44C G67A] gave a yeast fitness of 0.649. Work on GUUCCAUUCGCGUAAUGGCAACGUGUCUCCCUCCUAAGGAGAAGACUGCGGGUCCGAGUCCCGUACGGAACG [G6A G9C U19C C24U U54C] yielded a yeast fitness of no more than 0.5. In the case of GUUCCAUUUGUGUAAUGGUAACGCGUCUCCCUCCUAAGGAGAAGACUGCGGGUUCGAGUCCCGUACGGACCG [G6A G9U C11U A70C], the yeast fitness is reported as 0.533. GUUCCAUUGACGUAAUGGUAACGCGUCUCCCUCCUAAGGAGAAGACUGCGGGUUCGAGUCCCGUACGGAACG [G6A G10A] gave a yeast fitness of 0.859. With GUUCCAUUGACGUAAUGGUAACGCGUCUCCCUCCUAAGGAGAAGGCUGCGGGUUCGAGUCCCGUACGGAACG [G6A G10A A45G] the yeast fitness was 0.647. With GUUCCAUUGACGUAAUGGUAAGGCCUCUCCCUCCUAAGGAGAAGACUGCGGGUUCGAGUCCCGUACGGAACG [G6A G10A C22G G25C] the yeast fitness was no more than 0.5. With GUUCCAUUGACGUAAUGGUAACGCGUCUCCCUCCUAAGGAGAAGACUGCGGGUUCGAGUGCCGUACGGAACG [G6A G10A C60G] the yeast fitness was no more than 0.5. In the case of GUUCCAUUGACGUAAUAGUAACGCGUCUCCCUCCUAAGGAGAAGACUGCGGGUUCGAGUCCCGUACGGAACG [G6A G10A G17A], the yeast fitness is reported as 0.55. With GUUCCAUUGACGUAAUGAUAACGCGUGUCCCUCCUAGAGAGAAGACUGCGGGUUCGAGUCCCGUACGGAACG [G6A G10A G18A C27G A37G G38A] the yeast fitness was no more than 0.5. In the case of GUUCCAUUGCCGUAUUGGUAACGCGUCUCCCUCCUAAGGAGAAGACUGCGGGUUCGAGUCCCGUACGGAGCG [G6A G10C A15U A70G], the yeast fitness is reported as no more than 0.5. Work on GUUCCAUUGCCGUAUUGGUAACGCGUCUCCCUCCUAAGGAGAAGACUGCGGGUUCGAGUCACGUACGGAACG [G6A G10C A15U C61A] yielded a yeast fitness of no more than 0.5. For GUUCCAUUGCCGUAAUGGUCACGCGUCCCCCUCCUUAGGAGAAGACUGCGGGUUCGAGUCCCGUACGGAACG [G6A G10C A20C U28C A36U], the yeast fitness was 0.695. GUUCCAUUGCCGUAAUGGUAACGUGUCUCCCUCUUUAGGAGAAGAAUGCGGGUUCGAGUCCCGUACGGAACG [G6A G10C C24U C34U A36U C46A] gave a yeast fitness of no more than 0.5. GUUCCAUUGCCGUAAUGGUAACGCGUCUUCCUCCUAAGGAGAAGACUGCGGGUUCGAGUCCCGUACGGAACG [G6A G10C C29U] showed a yeast fitness of no more than 0.5. GUUCCAUUGCCGUAAUGGUAACGCGUCUCCCUCUUAAGGAGAAGAUUGCGGGUUCGAGUCCCGUACGGAACG [G6A G10C C34U C46U] gave a yeast fitness of no more than 0.5. For GUUCCAUUGCCGUAAUGGUAACGCGUCUCCCUCUUAAGGAGAAGACUGCGGCUUCGAGUCCCGUACGGAACG [G6A G10C C34U G52C], the yeast fitness was no more than 0.5. Variant GUUCCAUUGCCGUAAUGGUAACGCGUCUCCCUCCUAAGGAGAAGACUGCGGGUUCGAGUCCCAUACGGAACG [G6A G10C G63A] has a yeast fitness of no more than 0.5. GUUCCAUUGCCGUAAUGGUAACGCGUCUCCCUCCUAAGGAGAAGACUGCGGGUCCGAGUCCCGUACGGAACG [G6A G10C U54C] showed a yeast fitness of no more than 0.5. Work on GUUCCAUUGGCAUACUGGUAACGAGUCUCCCUCCUAAGGAGAAGACUGCGGGUUCGAGUCCCGUACGGAACG [G6A G12A A15C C24A] yielded a yeast fitness of no more than 0.5. Variant GUUCCAUUGGCAUAAUGGUAACGCGUCUCCCUCCUAAGGAGAAGACUGCGGGUUCGUGUCCCGUACGGAACG [G6A G12A A57U] has a yeast fitness of no more than 0.5. With GUUCCAUUGGCAUAAUGGUAACGCGUCUCCCUGCUAAGGAGAAGACUGCGGGUACGAGACCCGUACAGAACG [G6A G12A C33G U54A U59A G67A] the yeast fitness was no more than 0.5. For GUUCCAUUGGCAUAAUGGUAACGCGUCUCCCUCCUAAGGAAAAGACUGCGGGUUCGAGUCCCGUUCGGAACG [G6A G12A G41A A65U], the yeast fitness was 0.547. With GUUCCAUUGGCACAAAGGGAACACGUCUCCCUCCUAAGGAGAAGACUGCGGGUUCGAAUCCCGUACGAAACG [G6A G12A U13C U16A U19G G23A G58A G68A] the yeast fitness was no more than 0.5. GUUCCAUUGGCAUAAUGGUAACGCGUCUCCCUCCUAAGGAGAAGACUGCGGGUCCGAGUGCCGUACGGAACG [G6A G12A U54C C60G] gave a yeast fitness of no more than 0.5. GUUCCAUUGGCCUAAUGGUAACGCGUCUCCCUCCUAAGGAGAAGACUGCGGGUUCGAGUCCCGUACGGAACG [G6A G12C] showed a yeast fitness of 0.855. In the case of GUUCCAUUGGCCUAAUGGUAACGCGUCUCCCUCUUAAGGAGAAGACUGCGGGUUCGAGUCCCGUACGGAUCG [G6A G12C C34U A70U], the yeast fitness is reported as 0.671. With GUUCCAUUGGCCUAAUGGUAACGCGUCUCCCUCCUAAGGAGAAGACUGGGGGUUCGAGUCCCGUACGGAACG [G6A G12C C49G] the yeast fitness was no more than 0.5. GUUCCAUUGGCCUAAAGGUAACGCGUCUCCCUCCUAAGGAGAAGACUGCGGGUUCGAGUCCCGUACGGAACG [G6A G12C U16A] showed a yeast fitness of 0.799. Variant GUUCCAUUGGCCUAAAGGUACCGCGUCUCCCUCCUAAGGAGAAGACUGCGGGUUCGAGUCCCGUACGGAACG [G6A G12C U16A A21C] has a yeast fitness of no more than 0.5. Work on GUUCCAUUGGCCUAAAGGUACCGCGUCUCCCUCCUAAGGAGAAGACUGCGGGUUCAAGUCCCGUACGGAACG [G6A G12C U16A A21C G56A] yielded a yeast fitness of 0.536. Variant GUUCCAUUGGCCUAACGGUAUCGCGUCUCCCUCCUAAGGAGAAGACUGCGGGUUCGAGUCCCGUACGGAACG [G6A G12C U16C A21U] has a yeast fitness of 0.532. With GUUCCAUUGGCCUAACGGUAUCGCGUCUCCCUCCUAAGGAGAAGACUGCGGGUUCGAGUCCCGUAUGGAACG [G6A G12C U16C A21U C66U] the yeast fitness was 0.571. GUUCCAUUGGCCUAACGGUAACGCGUCUCCUUCCUAAGGAGAAGACUGCGGCUUCGAGUCCCGUACGGAACG [G6A G12C U16C C31U G52C] gave a yeast fitness of 0.555. With GUUCCAUUGGCCUAACGGUAACGCGUCUCCUUCCUAAGGAGAAGACUGCGGCUUCGAGUCCCGUACGGAGCG [G6A G12C U16C C31U G52C A70G] the yeast fitness was 0.651.

Reference: the RNAGym collection of RNA variant scans (doi:10.1126/science.aae0568)
